Experiments:
Rattus norvegicus [1] = assay: compound was tested for antipsychotic activity by conditioned avoidance response(CAR) assay in rats with a pretreatment period of 60 min upon peroral administration at a concentration of 20 mg/kg.; assay type: functional; conditions: route oral
Procedure, shortened: (§1)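 Trained rats (N = 4) were run in 1-h sessions on two consecutive days, with the experimenter blind to drug and dose. Fed rats had food and water until placed in the test chambers. Fasted rats had no food overnight before the experiment.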

Rattus norvegicus [2] = assay: compound was tested for antipsychotic activity by conditioned avoidance response(CAR) assay in rats with a pretreatment period of 30 min upon intra peritoneal administration at a concentration of 5 mg/kg.; assay type: functional
Procedure, shortened: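 Rat conditioned avoidance test modified from Martin et al. Trained rats (N = 4) were run in 1-h sessions on two consecutive days. Fed animals had food and water until placed in the test chambers. Dosing was ip with 30 min pretreatment, and activity was expressed as percent inhibition at the stated dose.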

Rattus norvegicus [3] = assay: compound was tested for antipsychotic activity by conditioned avoidance response(CAR) assay in rats with a pretreatment period of 30 min upon intra peritoneal administration at a concentration of 1 mg/kg.; assay type: functional; procedure, shortened: as §1
[4] = molecular target: T1, Adrenergic receptor alpha-1 (Rattus norvegicus, UniProt P15823+P23944+P43140); assay: Binding affinity against Alpha-1 adrenergic receptor from rat cerebral cortex; assay type: tissue-based
T1 sequence (P15823 whole entry): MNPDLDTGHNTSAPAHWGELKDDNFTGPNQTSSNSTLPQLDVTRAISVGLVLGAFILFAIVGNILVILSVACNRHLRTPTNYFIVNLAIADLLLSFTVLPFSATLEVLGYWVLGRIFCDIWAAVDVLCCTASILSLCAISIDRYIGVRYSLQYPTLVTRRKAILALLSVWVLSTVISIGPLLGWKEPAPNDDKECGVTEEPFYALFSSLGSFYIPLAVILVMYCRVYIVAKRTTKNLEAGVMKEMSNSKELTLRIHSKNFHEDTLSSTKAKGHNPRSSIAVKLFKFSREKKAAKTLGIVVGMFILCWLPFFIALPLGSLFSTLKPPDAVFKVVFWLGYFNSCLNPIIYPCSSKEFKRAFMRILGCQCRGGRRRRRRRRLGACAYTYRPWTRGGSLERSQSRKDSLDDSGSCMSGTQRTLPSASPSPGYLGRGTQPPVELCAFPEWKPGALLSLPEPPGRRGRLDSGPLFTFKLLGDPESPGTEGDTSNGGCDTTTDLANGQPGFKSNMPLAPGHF
T1 sequence (P23944 whole entry): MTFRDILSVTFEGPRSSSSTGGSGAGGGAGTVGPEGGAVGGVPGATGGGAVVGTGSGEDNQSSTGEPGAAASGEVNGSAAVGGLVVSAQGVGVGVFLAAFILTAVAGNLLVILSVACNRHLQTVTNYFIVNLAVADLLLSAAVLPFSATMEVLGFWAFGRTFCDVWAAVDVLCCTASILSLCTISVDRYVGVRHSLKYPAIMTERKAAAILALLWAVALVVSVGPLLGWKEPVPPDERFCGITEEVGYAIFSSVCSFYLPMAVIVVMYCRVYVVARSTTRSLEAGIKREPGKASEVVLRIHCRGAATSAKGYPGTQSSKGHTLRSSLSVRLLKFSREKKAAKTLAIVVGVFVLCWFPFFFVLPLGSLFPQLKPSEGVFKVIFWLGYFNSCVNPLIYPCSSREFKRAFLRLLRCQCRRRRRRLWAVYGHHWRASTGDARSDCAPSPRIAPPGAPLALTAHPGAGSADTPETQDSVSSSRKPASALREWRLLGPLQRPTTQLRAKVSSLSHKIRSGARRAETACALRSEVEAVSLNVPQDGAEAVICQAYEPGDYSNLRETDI
T1 sequence (P43140 whole entry): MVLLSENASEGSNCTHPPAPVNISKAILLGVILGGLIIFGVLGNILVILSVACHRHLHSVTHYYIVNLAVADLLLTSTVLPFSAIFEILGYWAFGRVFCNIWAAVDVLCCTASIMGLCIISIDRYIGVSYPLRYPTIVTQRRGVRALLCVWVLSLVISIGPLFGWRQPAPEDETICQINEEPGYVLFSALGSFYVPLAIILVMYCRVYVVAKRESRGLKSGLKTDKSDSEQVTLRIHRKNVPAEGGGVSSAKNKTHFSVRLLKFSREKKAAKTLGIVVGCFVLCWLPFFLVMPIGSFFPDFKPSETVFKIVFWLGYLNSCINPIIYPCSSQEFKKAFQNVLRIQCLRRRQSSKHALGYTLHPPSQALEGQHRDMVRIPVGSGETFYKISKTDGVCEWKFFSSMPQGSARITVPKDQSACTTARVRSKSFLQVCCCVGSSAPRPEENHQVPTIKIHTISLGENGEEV

[5] = molecular target: T2, 5-hydroxytryptamine receptor 1A (Rattus norvegicus, UniProt P19327); assay: Compound was evaluated for its binding affinity against 5-hydroxytryptamine 1A receptor from rat cerebral cortex; assay type: tissue-based
T2 sequence (P19327 whole entry): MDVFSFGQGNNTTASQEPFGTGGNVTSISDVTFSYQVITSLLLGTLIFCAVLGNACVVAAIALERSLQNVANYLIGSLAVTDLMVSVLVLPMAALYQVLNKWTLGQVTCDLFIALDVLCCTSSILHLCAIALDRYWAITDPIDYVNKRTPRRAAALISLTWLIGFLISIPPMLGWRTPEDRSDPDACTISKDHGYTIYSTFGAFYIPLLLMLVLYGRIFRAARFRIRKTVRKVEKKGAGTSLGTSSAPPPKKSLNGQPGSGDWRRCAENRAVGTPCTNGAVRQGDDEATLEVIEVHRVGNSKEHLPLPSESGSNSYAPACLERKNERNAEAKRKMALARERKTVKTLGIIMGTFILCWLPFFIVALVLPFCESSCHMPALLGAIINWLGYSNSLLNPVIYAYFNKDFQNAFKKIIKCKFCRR

Rattus norvegicus [6] = assay: Percent catalepsy in male Spargue-Dawley rat at pretreatment time 60 mins and when administered ip at dose 50 mg/kg; assay type: functional; conditions: route intraperitoneal
Procedure, shortened: (§2)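 Catalepsy in rats, groups of five per drug treatment, scored blind to drug and dose. Each session included a saline or vehicle negative control and a haloperidol 2 mg/kg positive control. Deaths during the experiment were recorded in the catalepsy column as number dead out of five.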

Rattus norvegicus [7] = assay: compound was tested for antipsychotic activity by conditioned avoidance response(CAR) assay in rats with a pretreatment period of 30 min upon peroral administration at a concentration of 20 mg/kg.; assay type: functional; conditions: route oral; procedure, shortened: as §1
Rattus norvegicus [8] = assay: compound was tested for antipsychotic activity by conditioned avoidance response(CAR) assay in rats with a pretreatment period of 30 min upon intra peritoneal administration.; assay type: functional; procedure, shortened: as §1
Rattus norvegicus [9] = assay: Percent catalepsy in male Spargue-Dawley rat at pretreatment time 60 mins and administered ip at dose 50 mg/kg; assay type: functional; conditions: route intraperitoneal; procedure, shortened: as §2
Rattus norvegicus [10] = assay: compound was tested for antipsychotic activity by conditioned avoidance response(CAR) assay in rats with a pretreatment period of 60 min upon peroral administration. Values in brackets indicates 95% confidence limits for ED50; assay type: functional; conditions: po
Procedure, shortened: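 Rats trained in conditioned avoidance were run in a 1-h session on two consecutive days (N = 4). The read-out was reduction of the conditioned response to a disagreeable stimulus. Oral dosing was 60 min before testing. Fed rats had food and water until placed in the test chambers; fasted rats had no food overnight before the experiment.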

Rattus norvegicus [11] = assay: compound was tested for antipsychotic activity by conditioned avoidance response(CAR) assay in rats with a pretreatment period of 240 min upon peroral administration; assay type: functional; conditions: po; procedure, shortened: as §1
Rattus norvegicus [12] = assay: Percent catalepsy in male Spargue-Dawley rat at pretreatment time 60 mins and when administered ip at dose 50 mg/kg (1/5L denotes that one rat out of five died during the course of experiment); assay type: functional; conditions: route intraperitoneal
Procedure, shortened: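 Catalepsy scored in groups of five rats per drug treatment, with the experimenter blind to drug and dose, in a quiet room. Each session included two control groups: saline (or vehicle) as negative control and haloperidol 2 mg/kg as positive control. Deaths during the experiment were recorded as lethality (e.g., 3/5L) in place of percent catalepsy.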

Rattus norvegicus [13] = assay: compound was tested for antipsychotic activity by conditioned avoidance response(CAR) assay in rats with a pretreatment period of 60 min upon peroral administration; assay type: functional; conditions: po; procedure, shortened: as §1
Rattus norvegicus [14] = assay: Percent catalepsy in male Spargue-Dawley rat at pretreatment time 240 mins and administered ip at dose 50 mg/kg; assay type: functional; conditions: route intraperitoneal; procedure, shortened: as §2
Rattus norvegicus [15] = assay: compound was tested for antipsychotic activity by conditioned avoidance response(CAR) assay in rats with a pretreatment period of 30 min upon peroral administration; assay type: functional; conditions: po; procedure, shortened: as §1
Rattus norvegicus [16] = assay: compound was tested for antipsychotic activity by conditioned avoidance response(CAR) assay in rats with a pretreatment period of 60 min upon peroral administration.; assay type: functional; conditions: po; procedure, shortened: as §1
Rattus norvegicus [17] = assay: compound was tested for antipsychotic activity by conditioned avoidance response(CAR) assay in rats with a pretreatment period of 120 min upon peroral administration; assay type: functional; conditions: po; procedure, shortened: as §1
[18] = molecular target: T2, 5-hydroxytryptamine receptor 1A; assay: Compound was evaluated for its binding affinity with 5-hydroxytryptamine 1A receptor using membranes prepared from rat cerebral cortex; assay type: tissue-based
Procedure, shortened: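 Membranes from male Wistar rat cerebral cortex: homogenized in HEPES-buffered 0.3 M sucrose, P2 pellet incubated 30 min at 25 °C, resuspended in 3 mM phosphate buffer pH 7.5. Labeled with 3 nM [3H]-8-OH-DPAT for 20 min at 25 °C. Nonspecific binding defined with 1 μM serotonin.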

[19] = molecular target: T1, Adrenergic receptor alpha-1; assay: Compound was evaluated for its binding affinity with Alpha-1 adrenergic receptor using membranes prepared from rat cerebral cortex; assay type: tissue-based

SMILES: CC(=O)N(C)C(=O)c1cccc(CN2CCN(c3ccccc3OC(C)C)CC2)c1
- inhibition in vivo at 20 mg/kg (Rattus norvegicus [1]): -1.6%
- inhibition in vivo at 5 mg/kg (Rattus norvegicus [2]): -94.5%
- inhibition in vivo at 1 mg/kg (Rattus norvegicus [3]): -9.6%
- Ki [4]: 388 nM
- Ki [5]: 3.3 nM

SMILES: O=C(c1cccc(CN2CCN(C3COc4ccccc4O3)CC2)c1)N1CCCCC1 (stereo unspecified)
- inhibition in vivo at 5 mg/kg (Rattus norvegicus [2]): -93.8%
- inhibition in vivo at 1 mg/kg (Rattus norvegicus [3]): -2.6%
- Ki [4]: 21 nM
- Catalepsy (Rattus norvegicus [6]): 29%
- Ki [5]: 0.34 nM
- inhibition in vivo at 20 mg/kg (Rattus norvegicus [7]): -68.2%

SMILES: CCOc1ccccc1N1CCN(Cc2cccc(C(=O)N3CCCCCC3)c2)CC1
- ED50 (Rattus norvegicus [8]): 1.26 mg/kg
- Ki [4]: 8.2 nM
- Catalepsy (Rattus norvegicus [9]): 47.5%
- Ki [5]: 0.71 nM

SMILES: O=C(CCCN1CCC(O)(c2ccc(Cl)cc2)CC1)c1ccc(F)cc1 [HALOPERIDOL]
- ED50 (Rattus norvegicus [10]): 0.31 mg/kg

SMILES: CC(C)Oc1ccccc1C1CCN(Cc2cccc(C(=O)N3CCCCC3)c2)CC1
- ED50 (Rattus norvegicus [11]): 7.93 mg/kg
- ED50 (Rattus norvegicus [8]): 0.75 mg/kg
- Catalepsy (Rattus norvegicus [12]): 26.3%
- Ki [4]: 2.2 nM
- ED50 (Rattus norvegicus [13]): 7.69 mg/kg

SMILES: CC(C)Oc1ccccc1N1CCN(Cc2cccc(C(=O)N3CCCCC3)c2)CC1 [MAZAPERTINE]
- Catalepsy (Rattus norvegicus [14]): 47.8%
- ED50 (Rattus norvegicus [15]): 14.5 mg/kg
- ED50 (Rattus norvegicus [13]): 3.35 mg/kg
- ED50 (Rattus norvegicus [16]): 11 mg/kg
- Catalepsy (Rattus norvegicus [9]): 32.4%
- ED50 (Rattus norvegicus [17]): 26 mg/kg

SMILES: O=C(c1cccc(CN2CCN(c3nsc4ccccc34)CC2)c1)N1CCCCC1
- inhibition in vivo at 5 mg/kg (Rattus norvegicus [2]): -89.6%
- Ki [18]: 2.5 nM
- Catalepsy (Rattus norvegicus [6]): 74%
- Ki [19]: 2.7 nM
